Measured values taken from ChEMBL document CHEMBL4689842, “EUbOPEN Chemogenomics Library wave 1” (2021).

Test system: Fibroblast
Test: Multiplex assay against human fibroblast
Assay type: toxicity, cell-based
In short: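 Values for tubulin, mitochondrial-mass and membrane-permeability phenotypes are per cents of cells with healthy nuclei. These cells were identified by CellPathfinder machine-learning gating of live cells that had been stained at seeding with Hoechst33342, BioTracker Green Microtubule Cytoskeleton Dye, MitoTracker Red and Annexin V Alexa Fluor 680 and imaged on a CQ1 microscope at 37°C and 5% CO2 after compound addition. The gating first set Hoechst high-intensity objects apart from normal cells, then split normal cells into healthy, pyknosed or fragmented nuclei, and pyknosed cells into mitotic or apoptotic.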

[1] = 12 h, 1 µM, compound concentration 1 uM, replicate 1
[2] = 12 h, 1 µM, compound concentration 1 uM, replicate 2
[3] = 12 h, 10 µM, compound concentration 10 uM, replicate 1
[4] = 12 h, 10 µM, compound concentration 10 uM, replicate 2
[5] = 24 h, 1 µM, compound concentration 1 uM, replicate 1
[6] = 24 h, 1 µM, compound concentration 1 uM, replicate 2
[7] = 24 h, 10 µM, compound concentration 10 uM, replicate 1
[8] = 24 h, 10 µM, compound concentration 10 uM, replicate 2
[9] = 48 h, 1 µM, compound concentration 1 uM, replicate 1
[10] = 48 h, 1 µM, compound concentration 1 uM, replicate 2
[11] = 48 h, 10 µM, compound concentration 10 uM, replicate 1
[12] = 48 h, 10 µM, compound concentration 10 uM, replicate 2

COc1cc(Nc2nccc(-c3cnn4nc(OC)ccc34)n2)cc(C(F)(F)F)c1
Population Apoptotic (%) [1]: 42%
Population Fragmented Nuclei (%) [1]: 22%
Population Healthy Nuclei (%) [1]: 47%
Population Hoechst High Intensity Objects (%) [1]: 21%
Population Membrane Permeable-Phenotype (%) [1]: 25%
Population Mitochondria Different-Phenotype (%) [1]: 6%
Population Mitotic Cells (%) [1]: 57%
Population Normal (%) [1]: 78%
Population Pyknosed Nuclei (%) [1]: 30%
Population Tubulin-Different-Phenotype (%) [1]: 43%
Total Cell Count [1]: 87
Population Apoptotic (%) [2]: 50%
Population Fragmented Nuclei (%) [2]: 8%
Population Healthy Nuclei (%) [2]: 86%
Population Hoechst High Intensity Objects (%) [2]: 3%
Population Membrane Permeable-Phenotype (%) [2]: 2%
Population Mitochondria Different-Phenotype (%) [2]: 16%
Population Mitotic Cells (%) [2]: 50%
Population Normal (%) [2]: 96%
Population Pyknosed Nuclei (%) [2]: 5%
Population Tubulin-Different-Phenotype (%) [2]: 16%
Total Cell Count [2]: 44
Population Apoptotic (%) [3]: 57%
Population Fragmented Nuclei (%) [3]: 66%
Population Healthy Nuclei (%) [3]: 15%
Population Hoechst High Intensity Objects (%) [3]: 48%
Population Membrane Permeable-Phenotype (%) [3]: 13%
Population Mitochondria Different-Phenotype (%) [3]: 13%
Population Mitotic Cells (%) [3]: 42%
Population Normal (%) [3]: 51%
Population Pyknosed Nuclei (%) [3]: 17%
Population Tubulin-Different-Phenotype (%) [3]: 47%
Total Cell Count [3]: 283
Population Apoptotic (%) [4]: 33%
Population Fragmented Nuclei (%) [4]: 27%
Population Healthy Nuclei (%) [4]: 61%
Population Hoechst High Intensity Objects (%) [4]: 34%
Population Membrane Permeable-Phenotype (%) [4]: 3%
Population Mitochondria Different-Phenotype (%) [4]: 6%
Population Mitotic Cells (%) [4]: 66%
Population Normal (%) [4]: 65%
Population Pyknosed Nuclei (%) [4]: 11%
Population Tubulin-Different-Phenotype (%) [4]: 15%
Total Cell Count [4]: 82
Population Apoptotic (%) [5]: 75%
Population Fragmented Nuclei (%) [5]: 22%
Population Healthy Nuclei (%) [5]: 50%
Population Hoechst High Intensity Objects (%) [5]: 19%
Population Membrane Permeable-Phenotype (%) [5]: 8%
Population Mitochondria Different-Phenotype (%) [5]: 10%
Population Mitotic Cells (%) [5]: 25%
Population Normal (%) [5]: 80%
Population Pyknosed Nuclei (%) [5]: 27%
Population Tubulin-Different-Phenotype (%) [5]: 32%
Total Cell Count [5]: 92
Population Apoptotic (%) [6]: 45%
Population Fragmented Nuclei (%) [6]: 10%
Population Healthy Nuclei (%) [6]: 77%
Population Hoechst High Intensity Objects (%) [6]: 2%
Population Membrane Permeable-Phenotype (%) [6]: 4%
Population Mitotic Cells (%) [6]: 54%
Population Normal (%) [6]: 97%
Population Pyknosed Nuclei (%) [6]: 12%
Population Tubulin-Different-Phenotype (%) [6]: 19%
Total Cell Count [6]: 43
Population Apoptotic (%) [7]: 46%
Population Fragmented Nuclei (%) [7]: 57%
Population Healthy Nuclei (%) [7]: 21%
Population Hoechst High Intensity Objects (%) [7]: 54%
Population Membrane Permeable-Phenotype (%) [7]: 23%
Population Mitochondria Different-Phenotype (%) [7]: 11%
Population Mitotic Cells (%) [7]: 53%
Population Normal (%) [7]: 45%
Population Pyknosed Nuclei (%) [7]: 21%
Population Tubulin-Different-Phenotype (%) [7]: 42%
Total Cell Count [7]: 273
Population Apoptotic (%) [8]: 50%
Population Fragmented Nuclei (%) [8]: 26%
Population Healthy Nuclei (%) [8]: 56%
Population Hoechst High Intensity Objects (%) [8]: 29%
Population Membrane Permeable-Phenotype (%) [8]: 0%
Population Mitochondria Different-Phenotype (%) [8]: 23%
Population Mitotic Cells (%) [8]: 50%
Population Normal (%) [8]: 70%
Population Pyknosed Nuclei (%) [8]: 17%
Population Tubulin-Different-Phenotype (%) [8]: 11%
Total Cell Count [8]: 90
Population Apoptotic (%) [9]: 64%
Population Fragmented Nuclei (%) [9]: 32%
Population Healthy Nuclei (%) [9]: 50%
Population Hoechst High Intensity Objects (%) [9]: 11%
Population Mitochondria Different-Phenotype (%) [9]: 0%
Population Mitotic Cells (%) [9]: 35%
Population Normal (%) [9]: 88%
Population Pyknosed Nuclei (%) [9]: 17%
Population Tubulin-Different-Phenotype (%) [9]: 21%
Total Cell Count [9]: 92
Population Apoptotic (%) [10]: 66%
Population Fragmented Nuclei (%) [10]: 39%
Population Healthy Nuclei (%) [10]: 56%
Population Hoechst High Intensity Objects (%) [10]: 10%
Population Membrane Permeable-Phenotype (%) [10]: 17%
Population Mitochondria Different-Phenotype (%) [10]: 4%
Population Mitotic Cells (%) [10]: 33%
Population Normal (%) [10]: 89%
Population Pyknosed Nuclei (%) [10]: 4%
Population Tubulin-Different-Phenotype (%) [10]: 29%
Total Cell Count [10]: 82
Population Apoptotic (%) [11]: 69%
Population Fragmented Nuclei (%) [11]: 69%
Population Healthy Nuclei (%) [11]: 21%
Population Hoechst High Intensity Objects (%) [11]: 51%
Population Membrane Permeable-Phenotype (%) [11]: 10%
Population Mitochondria Different-Phenotype (%) [11]: 6%
Population Mitotic Cells (%) [11]: 30%
Population Normal (%) [11]: 48%
Population Pyknosed Nuclei (%) [11]: 9%
Population Tubulin-Different-Phenotype (%) [11]: 56%
Total Cell Count [11]: 291
Population Apoptotic (%) [12]: 50%
Population Fragmented Nuclei (%) [12]: 39%
Population Healthy Nuclei (%) [12]: 59%
Population Hoechst High Intensity Objects (%) [12]: 26%
Population Membrane Permeable-Phenotype (%) [12]: 4%
Population Mitochondria Different-Phenotype (%) [12]: 8%
Population Mitotic Cells (%) [12]: 50%
Population Normal (%) [12]: 73%
Population Pyknosed Nuclei (%) [12]: 1%
Population Tubulin-Different-Phenotype (%) [12]: 40%
Total Cell Count [12]: 205
